Measurements pooled from the literature.
Each line is one published result; the experiments were not run side by side.

Structure (SMILES)	technique	pH	chromatographic logD
CCOC(=O)C1=C(C)N/C(=C/c2cc(C)n(-c3cccnc3)c2C)C1=O	HPLC	pH 7.4	1.9
CCn1c(-c2nc3cc(C(=O)N4CCC[C@@H](N)C4)cc(OC)c3n2C)cc2cccnc21	HPLC	pH 7.4	2.4
O=C(Nc1ccnc(C(F)(F)F)c1)Nc1cccc2c1OC(F)(F)O2	HPLC	pH 7.4	3.6
Nc1cccc2c1CN(C1CCC(=O)NC1=O)C2=O (stereo not drawn)	HPLC	pH 7.4	-0.4
CC1=C(C#N)[C@@H](c2ccc(C#N)cc2C(F)(F)F)NC(=O)N1c1cccc(C(F)(F)F)c1	HPLC	pH 7.5	3.2
Cc1n[nH]c(CC(=O)N2Cc3c(-c4ccc(C(=O)N5CCCc6ccccc65)cc4)cnn3C[C@H]2C)n1	HPLC	pH 7.4	2.7
O=C(Nc1ccc2c(c1)B(O)OC2)Nc1ccc(F)c(C(F)(F)F)c1	HPLC	pH 7.4	2.5
CCOC(=O)C1=C(C)N/C(=C/c2cc(C)n(-c3ccc(S(=O)(=O)C(F)(F)F)cc3)c2C)C1=O	HPLC	pH 7.4	3.4
Cc1oc(-c2ccccc2)nc1C(=O)NCCN1CCCCCC1=O	–	pH 7.4	4.5
C[C@H](C(=O)N1Cc2c(-c3ccc(C(=O)N4CCCc5ccccc54)cc3)cnn2C[C@H]1C)c1ccccc1	HPLC	pH 7.4	5.2
CC1=C(C#N)[C@@H](c2ccc(C#N)cc2)NC(=O)N1c1cccc(C(F)(F)F)c1	HPLC	pH 7.5	2.8
CO[C@@H](C(=O)N1Cc2c(-c3ccc(C(=O)N4CCCc5ccccc54)cc3)cnn2C[C@H]1C(C)C)c1cnn(C)c1 (single isomer, unassigned)	HPLC	pH 7.4	4.1
CC(C)(C)C1=CC(=NNc2ccc([N+](=O)[O-])cc2[N+](=O)[O-])C=C(C(C)(C)C)C1=O	HPLC	pH 7.4	> 5.3
CCOC(=O)C1=C(C)N/C(=C/c2cc(C)n(-c3ccc(CN4CCCCC4)cc3)c2C)C1=O	HPLC	pH 7.4	2.7
CC(C)[C@@H]1Cn2ncc(-c3ccc(C(=O)N4CCCc5ccccc54)cc3)c2CN1C(=O)Cc1ccccc1	HPLC	pH 7.4	5.3
CCOC(=O)C1=C(C)N/C(=C/c2cc(C)n(-c3ccc(SC(F)(F)F)cc3)c2C)C1=O	HPLC	pH 7.4	3.8
O=C(Nc1ccccc1C(=O)NC1CC1)c1cccc(N2CCCC2=O)c1	–	pH 7.4	4
CCOC(=O)C1=C(C)N/C(=C/c2cc(CC)n(-c3ccccc3C(F)(F)F)c2CC)C1=O	HPLC	pH 7.4	3.6
CC(=O)Nc1nc(-c2c(F)cccc2F)cs1	–	pH 7.4	3.7
CC1=C(C(=O)O)C(=O)/C(=C\c2cc(C)n(-c3ccccc3C(F)(F)F)c2C)N1	HPLC	pH 7.4	3.2
CCn1c(-c2nc3ccc(C(=O)N4CCCC(N)C4)cc3n2C)cc2ccccc21 (stereo not drawn)	HPLC	pH 7.4	3
